From PubChem BioAssay
Active and inactive are the calls of the source.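 Rule for the calls, unless noted: active = visual image review flags a hit and inhibition of aggregation exceeds 20%; inconclusive = visual hit but inhibition at or below 20%; inactive = no hit on visual image review.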

Assays:
[1] = inhibitors of TNFa-induced NFkB p65 translocation, primary screen, imaging, HUVEC, MLSMR starter and 10KST1 sets (AID 438;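 active = inhibition above 20% together with a positive visual image hit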;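 note: compound added about 3h40 before a 20 min TNFalpha stimulation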;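 for inhibition: signal is the nuclear over cytoplasmic p65 intensity ratio per well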); settings: HUVEC TNFa-induced p65 nuclear translocation; cell count: measured here: nuclei count (cytotoxicity indicator), at 2.08 µM; inhibition: at 2 µM, stronger effect = higher value, 0% TNFa-plus-vehicle, 100% no-TNFa wells
[2] = reduction of polyQ htt aggregates in cells – imaging, exon1htt(103Q)mCFP cells, high-content imaging, primary screen (AID 483); settings: exon1htt(103Q)mCFP cell line, aggregate imaging, at 2 µM; inhibition of aggregation: stronger effect = higher value; nuclei count: measured here: cell count, toxicity;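 note: compound exposure lasted 3 days before fixation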;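 for nuclei count: percent of the per-plate median nuclei count of sample wells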
[3] = endothelial E-selectin expression blockers – imaging, HUVEC, immunofluorescence, MLSMR starter and 10KST1 sets, primary screen (AID 487;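 active = visually confirmed hit in the image check and inhibition above 20%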;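 for inhibition: signal is fraction of cell area covered by stained E-selectin grains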;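 for nuclei count: 100% = median nuclei count of all wells on the same plate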); settings: HUVEC TNFalpha-induced E-selectin immunofluorescence imaging, at 2 µM; inhibition: stronger effect = higher value; nuclei count: measured here: cell number, toxicity
[4] = biological target: Voltage-gated potassium channel subunit beta-2 (Rattus norvegicus) (UniProt P62483); test: inhibitors of rat Kvbeta2 reductase activity – biochemical, NADPH fluorescence, primary screen (AID 622;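 active = fluorescence slope higher than the sample average by over 3 SD, cut at about -0.22 in these data, passing the limit was not always enough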;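 note: slope of raw intensity against log time taken from 70 to 1610 s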); settings: recombinant KvBeta, 4-cyanobenzaldehyde reduction, at 10 µM, stronger effect = higher value
Voltage-gated potassium channel subunit beta-2 (Rattus norvegicus), sequence (P62483 whole entry, looked up): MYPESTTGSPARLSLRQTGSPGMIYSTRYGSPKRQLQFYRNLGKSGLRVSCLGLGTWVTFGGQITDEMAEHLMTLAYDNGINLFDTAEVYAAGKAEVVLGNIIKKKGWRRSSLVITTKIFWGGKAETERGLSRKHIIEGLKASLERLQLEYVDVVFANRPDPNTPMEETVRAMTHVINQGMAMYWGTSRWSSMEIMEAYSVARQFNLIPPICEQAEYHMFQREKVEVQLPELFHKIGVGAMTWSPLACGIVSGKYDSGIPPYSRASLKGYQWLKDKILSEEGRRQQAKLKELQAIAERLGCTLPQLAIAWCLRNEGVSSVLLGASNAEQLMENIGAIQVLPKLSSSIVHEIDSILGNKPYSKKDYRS

[5] = biological target: Voltage-gated potassium channel subunit beta-2 (Rattus norvegicus) (UniProt P62483); test: enhancers of rat Kvbeta2 NADPH turnover – biochemical, NADPH fluorescence, primary screen (AID 623;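 active = NADPH fluorescence slope more negative than the mean of all samples by about 3 SD, 99.7% confidence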;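 note: fluorescence intensity change per second fitted from 20 to 320 s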); settings: Recombinant KvBeta, NADPH fluorescence decrease slope, 10 min; at 10 µM; stronger effect = lower value
[6] = biological target: Muscarinic acetylcholine receptor M4 (Homo sapiens) (UniProt P08173); test: M4-linked GIRK flux change, two-sided – cell-based, HEK293 M4/GIRK, thallium flux, BTC-AM, M4 allosteric agonist project, primary screen (AID 625;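 active = fluorescence slope after compound addition differing from the mean of all tested samples at 99.7% confidence, mostly higher but some lower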;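 note: thallium influx through GIRK channels coupled to M4 in HEK293 cells with BTC-AM dye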); settings: at 10 µM, actives lie on both sides
Muscarinic acetylcholine receptor M4 (Homo sapiens), sequence (P08173 whole entry, looked up): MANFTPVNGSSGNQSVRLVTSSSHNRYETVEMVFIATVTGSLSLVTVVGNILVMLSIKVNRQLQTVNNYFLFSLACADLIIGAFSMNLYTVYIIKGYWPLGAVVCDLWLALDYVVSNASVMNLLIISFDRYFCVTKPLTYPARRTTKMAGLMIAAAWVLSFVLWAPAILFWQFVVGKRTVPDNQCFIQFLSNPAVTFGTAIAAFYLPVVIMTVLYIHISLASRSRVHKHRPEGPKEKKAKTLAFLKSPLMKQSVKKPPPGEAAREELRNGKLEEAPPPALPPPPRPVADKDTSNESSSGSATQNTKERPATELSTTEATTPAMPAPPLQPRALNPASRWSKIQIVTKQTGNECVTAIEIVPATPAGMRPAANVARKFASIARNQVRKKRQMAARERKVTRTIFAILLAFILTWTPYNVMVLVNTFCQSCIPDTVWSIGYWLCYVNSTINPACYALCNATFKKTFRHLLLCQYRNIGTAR
How it was run: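 Material: M4/GIRK1/GIRK2 stable HEK293 cell line. Medium: pH 7.3 thallium assay buffer. Dosing: single compound concentration, 10 µM final. Schedule: 1 h dye loading, 2 min kinetic read. Measured by: kinetic fluorescence with BTC-AM dye. Read-out: post-addition slope, 15–24 s, of baseline-normalized fluorescence. Benchmarks: carbachol and DMSO controls.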

[7] = blockers of RIG-like receptor reporter activation – cell-based, Sendai virus stimulus, luciferase, 10K MLSCN set, TLR/RLR signaling modifier project, primary screen (AID 602276;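 active = inhibition at or above 50% at 10 µM; inactive = inhibition below 50%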;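 note: firefly luciferase from ISG56 promoter only with Renilla not read in this screen; 0% = Sendai virus plus DMSO and 100% = medium plus DMSO without virus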); settings: HEK293 RL24 IRF3 luciferase reporter, at 10 µM, stronger effect = higher value
[8] = TLR3 IRF3 reporter activation blockers – cell-based, poly I:C stimulus, luciferase, 10K MLSCN set, primary screen (AID 602277;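 active = inhibition of the reporter signal at or above 50%; inactive = inhibition below 50%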); settings: HEK293-TLR3 RL24 IRF3 luciferase reporter, at 10 µM, stronger effect = higher value

Compound	cell count [1]	inhibition [1]	inhibition of aggregation [2]	nuclei count [2] [%]	inhibition [3]	nuclei count [3] [%]	fluorescence slope [4]	NADPH fluorescence slope [5]	fluorescence slope [6]	inhibition [7]	inhibition [8]
CCOC(=O)Cc1nn2c(=O)cc(C)nc2s1	728	-22.9% (inactive)	6.2% (inactive)	118	2.2% (inactive)	94.9	-0.474 (inactive)	0.000188 (inactive)	0.00652 (inactive)	2.1% (inactive)	11.1% (inactive)
O=C1CC(C(=O)Nc2ccccc2)C2(CCCC2)O1 (stereo not drawn)	425	6% (inactive)	2.4% (inactive)	106	-80.4% (inactive)	110	-0.569 (inactive)	-5.8e-05 (inactive)	0.00631 (inactive)	4.72% (inactive)	6.07% (inactive)
COc1ccc(S(=O)(=O)NCc2ccco2)cc1-c1nnc2c3ccccc3c(C)nn12	723	-2.2% (inactive)	-27% (inactive)	101	-77.8% (inactive)	106	-0.444 (inactive)	-2.6e-05 (inactive)	0.00549 (inactive)	12.3% (inactive)	11.8% (inactive)
ON1C2CCCCC2N(O)C1c1c(F)c(F)c(F)c(F)c1F (stereo not drawn)	431	4.1% (inactive)	-6.9% (inactive)	105	-53.7% (inactive)	102	-0.546 (inactive)	-2.9e-05 (inactive)	0.00415 (inactive)	15.7% (inactive)	22% (inactive)
Cc1occc1C(=O)Nc1cccc2ccccc12	670	5.2% (inactive)	16.6% (inactive)	97.2	-185% (inactive)	100	-0.546 (inactive)	7.3e-06 (inactive)	0.00507 (inactive)	-27.7% (inactive)	-86.3% (inactive)
O=C(Cn1nnc(-c2ccncc2)n1)Nc1ccc2c(c1)CCC2	674	-8.6% (inactive)	5% (inactive)	89.1	-115% (inactive)	140	-0.465 (inactive)	-6.3e-05 (inactive)	0.00619 (inactive)	-0.547% (inactive)	-23.3% (inactive)
O=C(c1noc2c1CCc1ccccc1-2)N1CCOCC1	234	-5.4% (inactive)	18.9% (inactive)	90.2	-35.7% (inactive)	120	-0.572 (inactive)	2.9e-06 (inactive)	0.0064 (inactive)	-5.37% (inactive)	-37.8% (inactive)
O=C(CCCCCn1c(=O)[nH]c2ccsc2c1=O)N1CCCCC1	306	-1.8% (inactive)	25.2% (inactive)	91.7	-75% (inactive)	85.7	-0.457 (inactive)	-2.3e-05 (inactive)	0.0042 (inactive)	18.4% (inactive)	6.28% (inactive)
COc1cccc(/C(O)=C2/C(=O)C(=O)N(CCN3CCOCC3)C2c2cccnc2)c1 (stereo not drawn)	270	15% (inactive)	5.3% (inactive)	107	-37.6% (inactive)	117	-0.576 (inactive)	-1.6e-05 (inactive)	0.00687 (inactive)	-4.6% (inactive)	9.66% (inactive)
CCN(CC)c1ccc(NC(=O)c2[nH]c(C)c(C(C)=O)c2C)c(C)c1	911	7.1% (inactive)	8.4% (inactive)	109	-105% (inactive)	136	-0.555 (inactive)	-3.3e-05 (inactive)	0.00732 (inactive)	2.56% (inactive)	-8.53% (inactive)
O=C(CN1C(=O)c2cccc3cccc1c23)Nc1ccccc1C(=O)NCc1ccco1	584	-29.6% (inactive)	-3.5% (inactive)	98.7	-37.6% (inactive)	105	-0.0129 (inactive)	-5.3e-06 (inactive)	0.00606 (inactive)	8.08% (inactive)	13.4% (inactive)
O=C(Nc1cccc(F)c1)N1CC=C(n2c(=O)[nH]c3ccccc32)CC1	312	5.7% (inactive)	4.5% (inactive)	107	-37.9% (inactive)	83.5	-0.453 (inactive)	-0.000227 (inactive)	0.00517 (inactive)	15% (inactive)	15.5% (inactive)
CCN(CC)S(=O)(=O)c1ccc2oc(C(=O)O)c(C)c2c1	335	12.8% (inactive)	39.6% (inactive)	85.6	-89.3% (inactive)	104	-0.473 (inactive)	0.000115 (inactive)	0.00522 (inactive)	5.96% (inactive)	11.9% (inactive)
Cc1ccccc1NC(=O)C1Cc2ccccc2C(=O)O1 (stereo not drawn)	193	-5.8% (inactive)	-4.8% (inactive)	76.3	20.2% (inactive)	79.8	-0.529 (inactive)	-3.3e-05 (inactive)	0.00563 (inactive)	-9.01% (inactive)	-31.6% (inactive)
O=C(NCc1ccc(F)cc1)c1cc(-c2ccco2)on1	330	-17.6% (inactive)	18.1% (inactive)	92	29.3% (inactive)	102	-0.46 (inactive)	-5.1e-05 (inactive)	0.00521 (inactive)	-17.1% (inactive)	-42.6% (inactive)
COc1ccccc1-c1cc(C(=O)NCCCn2ccnc2)no1	459	-15.2% (inactive)	-15.7% (inactive)	106	49.5% (inactive)	90	-0.291 (inactive)	-2.7e-05 (inactive)	0.00777 (inactive)	5.02% (inactive)	36% (inactive)
O=C(NCCc1cccc(Cl)c1)c1cccnc1	341	-8% (inactive)	-14.1% (inactive)	95.5	-194% (inactive)	119	-0.562 (inactive)	-1.7e-05 (inactive)	0.00601 (inactive)	-14.6% (inactive)	-52% (inactive)
CCCc1n[nH]c2c1/C(=N/O)CC(c1ccccc1)C2 (stereo not drawn)	522	-13.6% (inactive)	3.1% (inactive)	93.4	-7.4% (inactive)	110	-0.594 (inactive)	4.1e-05 (inactive)	0.0053 (inactive)	8.69% (inactive)	-7.88% (inactive)
Brc1ccc2[nH]ncc2c1	364	4.4% (inactive)	8.2% (inactive)	91.4	13.4% (inactive)	77	-0.477 (inactive)	-3.1e-06 (inactive)	0.00572 (inactive)	15.5% (inactive)	22.5% (inactive)
CC(NC(=O)CSc1n[nH]c(=O)n1C1CC1)C12CC3CC(CC(C3)C1)C2 (stereo not drawn)	563	-23% (inactive)	-6.1% (inactive)	101	-5.1% (inactive)	110	-0.378 (inactive)	8.6e-05 (inactive)	0.00652 (inactive)	7.91% (inactive)	23.3% (inactive)
O=C(CSc1nnc(Cn2nnc(-c3ccccc3)n2)n1-c1ccccc1)Nc1ccc(F)cc1	626	-9.3% (inactive)	-10.3% (inactive)	101	-114% (inactive)	111	-0.573 (inactive)	-6e-05 (inactive)	0.00351 (inactive)	10.9% (inactive)	14.9% (inactive)
COc1ccccc1Nc1nc(N)nc(CN2CCN(c3ccccc3F)CC2)n1	561	-12.1% (inactive)	-5.7% (inactive)	97.3	25.3% (inactive)	97.6	-0.571 (inactive)	-2.2e-05 (inactive)	0.00301 (inactive)	-5.08% (inactive)	-10.4% (inactive)
CN1CCN(C(=O)CN(Cc2ccc(Cl)cc2)S(C)(=O)=O)CC1	242	-2.8% (inactive)	6.8% (inactive)	92	-25% (inactive)	110	-0.535 (inactive)	9.7e-06 (inactive)	0.00447 (inactive)	18% (inactive)	19.4% (inactive)
CN1CCN(CC(=O)Nc2ccc(Cl)cc2Cl)CC1	445	-3.5% (inactive)	0% (inactive)	103	66.8% (inactive)	78.8	-0.619 (inactive)	7.6e-06 (inactive)	0.00642 (inactive)	11% (inactive)	14.7% (inactive)
COc1ccccc1-c1noc(-c2cccnc2)n1	405	0% (inactive)	-5.9% (inactive)	106	-6.3% (inactive)	125	-0.568 (inactive)	-7.6e-05 (inactive)	0.00345 (inactive)	-24.5% (inactive)	-87.9% (inactive)
CS(=O)(=O)N1CCc2cc(C(=O)N3CCCCC3)ccc21	493	6.1% (inactive)	0.6% (inactive)	100	-8.3% (inactive)	83.3	-0.494 (inactive)	5.6e-05 (inactive)	0.00629 (inactive)	17.7% (inactive)	18.6% (inactive)
C=CCOc1nc(N2CCCC2)nc(N2CCCC2)n1	579	-7.6% (inactive)	4.8% (inactive)	109	23.8% (inactive)	84.1	-0.551 (inactive)	-8.3e-05 (inactive)	0.00552 (inactive)	10.7% (inactive)	14.3% (inactive)
Cc1ccccc1CS(=O)(=O)CCC(=O)N1CCN(c2ccc(N3CCOCC3)nn2)CC1	318	-0.9% (inactive)	-19.9% (inactive)	81	-146% (inactive)	87.2	-0.424 (inactive)	-8.7e-08 (inactive)	0.00541 (inactive)	3.04% (inactive)	12.2% (inactive)
